Assays:
[1] = system: CAL-27; test: Cell cycle arrest in human CAL-27 cells assessed as accumulation at G0/G1 phase at 10 uM incubated for 24 hrs by flow cytometry (reference value: 77.6 %); format: functional
[2] = system: CAL-27; test: Induction of apoptosis in human CAL-27 cells assessed as early apoptotic cells at 34 uM incubated for 24 hrs by Annexin V-FITC/PI staining based flow cytometric analysis (reference value: 0.1 %); format: functional
Summary of the method: (§1)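 CAL27 cells were treated with vehicle, doxorubicin or test compounds at 10–63 μM, and apoptosis was assessed by annexin V–FITC/PI staining with flow cytometry. Cells were scored as live, early apoptotic, late apoptotic or necrotic. The vehicle was DMSO (0.01%).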

[3] = system: SCC-9; test: Induction of apoptosis in human SCC-9 cells assessed as early apoptotic cells at 34 uM incubated for 24 hrs by Annexin V-FITC/PI staining based flow cytometric analysis (reference value: 2.8 %); format: functional
[4] = system: SCC-9; test: Induction of apoptosis in human SCC-9 cells assessed as live cells at 34 uM incubated for 24 hrs by Annexin V-FITC/PI staining based flow cytometric analysis (reference value: 95.7 %); format: functional
[5] = system: MCF7; test: Cytotoxicity against human MCF7 cells assessed as cell growth inhibition; format: functional, cell-based
Summary of the method: (§2)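 Compounds were dissolved in sterile DMSO as 10 mg ml−1 stocks and tested for in vitro growth inhibition of human cancer cell lines. Doxorubicin was the standard drug and DMSO (0.01%) the vehicle control. IC50 values are reported as means.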

[6] = system: CAL-27; test: Cell cycle arrest in human CAL-27 cells assessed as accumulation at G0/G1 phase at 34 uM incubated for 24 hrs by flow cytometry (reference value: 77.6 %); format: functional
[7] = system: HCT-15; test: Cytotoxicity against human HCT-15 cells assessed as cell growth inhibition; format: functional, cell-based; summary of the method: as §2
[8] = system: CAL-27; test: Cell cycle arrest in human CAL-27 cells assessed as accumulation at G2/M phase at 10 uM incubated for 24 hrs by flow cytometry (reference value: 11.9 %); format: functional
[9] = system: SCC-9; test: Cytotoxicity against human SCC-9 cells assessed as cell growth inhibition; format: functional, cell-based; summary of the method: as §2
[10] = system: CAL-27; test: Induction of apoptosis in human CAL-27 cells assessed as live cells at 34 uM incubated for 24 hrs by Annexin V-FITC/PI staining based flow cytometric analysis (reference value: 99.8 %); format: functional; summary of the method: as §1
[11] = system: CAL-27; test: Cytotoxicity against human CAL-27 cells assessed as cell growth inhibition; format: functional, cell-based; summary of the method: as §2
[12] = system: SCC-9; test: Cell cycle arrest in human SCC-9 cells assessed as accumulation at G0/G1 phase at 17 uM incubated for 24 hrs by flow cytometry (reference value: 70.8 %); format: functional
[13] = system: CAL-27; test: Cell cycle arrest in human CAL-27 cells assessed as accumulation at S phase at 34 uM incubated for 24 hrs by flow cytometry (reference value: 3.6 %); format: functional
[14] = system: SCC-9; test: Cell cycle arrest in human SCC-9 cells assessed as accumulation at G0/G1 phase at 34 uM incubated for 24 hrs by flow cytometry (reference value: 70.8 %); format: functional
[15] = system: CAL-27; test: Induction of apoptosis in human CAL-27 cells assessed as necrotic cells at 34 uM incubated for 24 hrs by Annexin V-FITC/PI staining based flow cytometric analysis (reference value: 0.0 %); format: functional
[16] = system: SCC-9; test: Cell cycle arrest in human SCC-9 cells assessed as accumulation at S phase at 34 uM incubated for 24 hrs by flow cytometry (reference value: 14.4 %); format: functional
[17] = system: SCC-9; test: Induction of apoptosis in human SCC-9 cells assessed as late apoptotic cells at 17 uM incubated for 24 hrs by Annexin V-FITC/PI staining based flow cytometric analysis (reference value: 1.4 %); format: functional
[18] = system: SCC-9; test: Induction of apoptosis in human SCC-9 cells assessed as late apoptotic cells at 34 uM incubated for 24 hrs by Annexin V-FITC/PI staining based flow cytometric analysis (reference value: 1.4 %); format: functional
[19] = system: CAL-27; test: Induction of apoptosis in human CAL-27 cells assessed as late apoptotic cells at 10 uM incubated for 24 hrs by Annexin V-FITC/PI staining based flow cytometric analysis (reference value: 0.1 %); format: functional; summary of the method: as §1
[20] = system: SCC-9; test: Cell cycle arrest in human SCC-9 cells assessed as accumulation at S phase at 17 uM incubated for 24 hrs by flow cytometry (reference value: 14.4 %); format: functional
[21] = system: SCC-9; test: Induction of apoptosis in human SCC-9 cells assessed as necrotic cells at 17 uM incubated for 24 hrs by Annexin V-FITC/PI staining based flow cytometric analysis (reference value: 0.1 %); format: functional
[22] = system: SCC-9; test: Induction of apoptosis in human SCC-9 cells assessed as live cells at 17 uM incubated for 24 hrs by Annexin V-FITC/PI staining based flow cytometric analysis (reference value: 95.7 %); format: functional
[23] = system: SCC-9; test: Induction of apoptosis in human SCC-9 cells assessed as necrotic cells at 34 uM incubated for 24 hrs by Annexin V-FITC/PI staining based flow cytometric analysis (reference value: 0.1 %); format: functional
[24] = system: CAL-27; test: Cell cycle arrest in human CAL-27 cells assessed as accumulation at G2/M phase at 34 uM incubated for 24 hrs by flow cytometry (reference value: 11.9 %); format: functional
[25] = system: CAL-27; test: Cell cycle arrest in human CAL-27 cells assessed as accumulation at S phase at 10 uM incubated for 24 hrs by flow cytometry (reference value: 3.6 %); format: functional
[26] = system: SCC-9; test: Cell cycle arrest in human SCC-9 cells assessed as accumulation at G2/M phase at 17 uM incubated for 24 hrs by flow cytometry (reference value: 14.2 %); format: functional
[27] = system: SCC-9; test: Cell cycle arrest in human SCC-9 cells assessed as accumulation at G2/M phase at 34 uM incubated for 24 hrs by flow cytometry (reference value: 14.2 %); format: functional
[28] = system: CAL-27; test: Induction of apoptosis in human CAL-27 cells assessed as necrotic cells at 10 uM incubated for 24 hrs by Annexin V-FITC/PI staining based flow cytometric analysis (reference value: 0.0 %); format: functional; summary of the method: as §1
[29] = system: CAL-27; test: Induction of apoptosis in human CAL-27 cells assessed as late apoptotic cells at 34 uM incubated for 24 hrs by Annexin V-FITC/PI staining based flow cytometric analysis (reference value: 0.1 %); format: functional; summary of the method: as §1
[30] = system: CAL-27; test: Induction of apoptosis in human CAL-27 cells assessed as early apoptotic cells at 10 uM incubated for 24 hrs by Annexin V-FITC/PI staining based flow cytometric analysis (reference value: 0.1 %); format: functional; summary of the method: as §1
[31] = system: SCC-9; test: Induction of apoptosis in human SCC-9 cells assessed as early apoptotic cells at 17 uM incubated for 24 hrs by Annexin V-FITC/PI staining based flow cytometric analysis (reference value: 2.8 %); format: functional
[32] = Cytotoxicity against human BEAS-2B cells assessed as cell growth inhibition; format: toxicity, cell-based
Summary of the method: (§3)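 Compounds were dissolved in sterile DMSO as 10 mg ml−1 stocks and tested in vitro for cytotoxicity in a cell-line panel, with DMSO (0.01%) as vehicle control and doxorubicin as standard. Mean IC50 values were reported, and the normal lung epithelial cells were tested up to 100 μM.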

[33] = system: A549; test: Cytotoxicity against human A549 cells assessed as cell growth inhibition; format: functional, cell-based; summary of the method: as §3
[34] = system: CAL-27; test: Induction of apoptosis in human CAL-27 cells assessed as live cells at 10 uM incubated for 24 hrs by Annexin V-FITC/PI staining based flow cytometric analysis (reference value: 99.8 %); format: functional; summary of the method: as §1

COc1c(O)c(CN2CCN(CC(=O)Nc3nc(-c4ccccc4)cs3)CC2)c2c(c1O)C1O[C@H](CO)[C@@H](O)[C@H](O)C1OC2=O (some centres undefined)
Activity [1]: 87.4%
Activity [2]: 2.2%
Activity [3]: 32.4%
Activity [4]: 20.2%
IC50 [5]: > 100 µM
Activity [6]: 85.6%
IC50 [7]: 69.7 µM
Activity [8]: 10.6%
IC50 [9]: 34.4 µM
Activity [10]: 88.7%
IC50 [11]: 20.7 µM
Activity [12]: 71%
Activity [13]: 4.1%
Activity [14]: 73.6%
Activity [15]: 4.3%
Activity [16]: 12.6%
Activity [17]: 42%
Activity [18]: 45.6%
Activity [19]: 2.2%
Activity [20]: 16.5%
Activity [21]: 1.3%
Activity [22]: 28%
Activity [23]: 1.8%
Activity [24]: 10.8%
Activity [25]: 2.9%
Activity [26]: 11.8%
Activity [27]: 10.3%
Activity [28]: 2%
Activity [29]: 4.8%
Activity [30]: 1.2%
Activity [31]: 28.8%
IC50 [32]: > 100 µM
IC50 [33]: > 100 µM
Activity [34]: 94.5%

From ChEMBL document CHEMBL5108039, “Piperazine tethered bergenin heterocyclic hybrids: design, synthesis, anticancer activity, and molecular docking studies” (RSC Med Chem, 2022)
